Test results taken from ChEMBL document CHEMBL2150909, “Imidazo[1,2-a]pyridines: orally active positive allosteric modulators of the metabotropic glutamate 2 receptor” (J Med Chem, 2012).
Active and inactive are the calls of the source. The rule behind the calls is not given here.

Experiments:
[1] = AUC (0 to infinity) in Sprague-Dawley rat at 10 mg/kg, po and 2.5 mg/kg, iv; assay type: ADME, organism-based; conditions: plasma
Procedure, shortened: (§1)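 Rat PK: compounds formulated in 20% HP-β-CD at pH 4 and given orally and intravenously. Values are geometric means of at least two runs ± SEM.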

[2] = Ratio of drug level in brain to plasma of Sprague-Dawley rat at 10 mg/kg, sc after 4 hrs; assay type: ADME, organism-based; set-up: dose 10 mg/kg, route subcutaneous; conditions: brain and plasma, read-out: BPR
Procedure, shortened: (§2)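 Male Sprague−Dawley rats given 10 mg/kg subcutaneously, vehicle 20% HP-β-CD at pH 4. Plasma (ng/mL) and brain (ng/g) drug levels determined at the listed post-dose time; B/P ratio derived from them. Values are geometric means of at least two runs ± SEM.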

[3] = biological target: T1, Metabotropic glutamate receptor 7 (Homo sapiens, UniProt Q14831); test: Agonist activity at human mGlu 7 expressed in HEK293 cells by Ca+2 assay; assay type: functional, cell-based
[4] = Clearance in Sprague-Dawley rat at 10 mg/kg, po and 2.5 mg/kg, iv; assay type: ADME, organism-based; conditions: in vivo
[5] = Drug uptake in Sprague-Dawley rat brain at 10 mg/kg, sc after 2 hrs; assay type: ADME, organism-based; set-up: dose 10 mg/kg, route subcutaneous; conditions: read-out: Drug uptake
Procedure, shortened: (§3)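 Brain exposure in male Sprague-Dawley rats after a 10 mg/kg subcutaneous dose, vehicle 20% HP-β-CD at pH 4. Brain level measured in ng/g alongside plasma in ng/mL; geometric mean of at least two runs ± SEM.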

[6] = biological target: T2, Metabotropic glutamate receptor 2 (Homo sapiens, UniProt Q14416); test: Agonist activity at human mGlu 2 expressed in CHO cells by PAM assay relative to glutamate; assay type: functional, cell-based
Procedure, shortened: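 The assay measured [35S]GTPγS binding to membranes from CHO cells expressing human mGluR2. Cells were butyrate-stimulated (5 mM, 24 h) before membranes were prepared. Membranes were preincubated for 30 min at 30 °C in HEPES pH 7.4 buffer (NaCl, MgCl2, 50 μM GDP) with compound (0.3 nM–50 μM, 11 concentrations) plus EC25 glutamate. [35S]GTPγS (0.1 nM final) was then added for 30 min at 30 °C. Bound label was collected by filtration and counted. Runs were done at least in triplicate with duplicate points, and a four-parameter logistic fit gave the values.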

[7] = Ratio of drug level in brain to plasma of Sprague-Dawley rat at 10 mg/kg, sc after 1 hr; assay type: ADME, organism-based; set-up: dose 10 mg/kg, route subcutaneous; conditions: read-out: BPR; procedure, shortened: as §2
[8] = Drug uptake in Sprague-Dawley rat brain at 10 mg/kg, sc after 1 hr; assay type: ADME, organism-based; set-up: dose 10 mg/kg, route subcutaneous; conditions: read-out: Drug uptake; procedure, shortened: as §3
[9] = Cmax in Sprague-Dawley rat at 10 mg/kg, po and 2.5 mg/kg, iv; assay type: ADME, organism-based; conditions: in vivo; procedure, shortened: as §1
[10] = biological target: Metabotropic glutamate receptor 6 (Rattus norvegicus) (UniProt P35349); test: Antagonist activity at rat mGlu 6 expressed in CHO cells assessed as inhibition of [35S]GTPgammaS binding by liquid scintillation counting; assay type: functional, cell-based
Metabotropic glutamate receptor 6 (Rattus norvegicus), sequence (P35349 whole entry): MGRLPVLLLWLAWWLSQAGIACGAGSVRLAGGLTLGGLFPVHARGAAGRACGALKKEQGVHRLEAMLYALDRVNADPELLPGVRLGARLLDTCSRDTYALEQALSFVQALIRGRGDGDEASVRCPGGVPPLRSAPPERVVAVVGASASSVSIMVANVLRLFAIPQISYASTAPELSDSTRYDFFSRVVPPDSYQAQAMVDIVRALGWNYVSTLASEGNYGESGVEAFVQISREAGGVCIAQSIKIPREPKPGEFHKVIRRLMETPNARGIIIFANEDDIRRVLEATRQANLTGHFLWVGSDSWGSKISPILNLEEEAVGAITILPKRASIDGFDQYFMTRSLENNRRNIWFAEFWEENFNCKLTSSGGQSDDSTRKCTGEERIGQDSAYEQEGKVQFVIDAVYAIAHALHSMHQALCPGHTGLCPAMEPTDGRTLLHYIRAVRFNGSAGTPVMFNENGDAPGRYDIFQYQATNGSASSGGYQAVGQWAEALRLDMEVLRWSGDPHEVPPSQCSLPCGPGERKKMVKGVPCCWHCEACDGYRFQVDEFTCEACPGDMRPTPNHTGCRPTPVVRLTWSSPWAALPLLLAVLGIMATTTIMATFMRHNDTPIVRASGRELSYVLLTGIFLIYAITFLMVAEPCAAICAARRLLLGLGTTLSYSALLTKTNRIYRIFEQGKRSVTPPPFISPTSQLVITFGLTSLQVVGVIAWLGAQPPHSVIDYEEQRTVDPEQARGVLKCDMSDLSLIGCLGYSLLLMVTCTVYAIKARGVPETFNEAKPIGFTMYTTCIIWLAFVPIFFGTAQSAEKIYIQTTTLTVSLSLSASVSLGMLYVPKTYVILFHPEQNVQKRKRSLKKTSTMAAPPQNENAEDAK
Procedure, shortened: (§4)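 [35S]GTPγS functional assays on human mGlu4 or rat mGlu6 receptors expressed in L929 or CHO cells; agonist and antagonist modes tested at 10 μM.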

[11] = biological target: Metabotropic glutamate receptor 3 (Homo sapiens) (UniProt Q14832); test: Antagonist activity at human mGlu 3 expressed in HEK293 cells at 10 uM by Ca+2 assay; assay type: functional, cell-based
Metabotropic glutamate receptor 3 (Homo sapiens), sequence (Q14832 23-879 limits assumed): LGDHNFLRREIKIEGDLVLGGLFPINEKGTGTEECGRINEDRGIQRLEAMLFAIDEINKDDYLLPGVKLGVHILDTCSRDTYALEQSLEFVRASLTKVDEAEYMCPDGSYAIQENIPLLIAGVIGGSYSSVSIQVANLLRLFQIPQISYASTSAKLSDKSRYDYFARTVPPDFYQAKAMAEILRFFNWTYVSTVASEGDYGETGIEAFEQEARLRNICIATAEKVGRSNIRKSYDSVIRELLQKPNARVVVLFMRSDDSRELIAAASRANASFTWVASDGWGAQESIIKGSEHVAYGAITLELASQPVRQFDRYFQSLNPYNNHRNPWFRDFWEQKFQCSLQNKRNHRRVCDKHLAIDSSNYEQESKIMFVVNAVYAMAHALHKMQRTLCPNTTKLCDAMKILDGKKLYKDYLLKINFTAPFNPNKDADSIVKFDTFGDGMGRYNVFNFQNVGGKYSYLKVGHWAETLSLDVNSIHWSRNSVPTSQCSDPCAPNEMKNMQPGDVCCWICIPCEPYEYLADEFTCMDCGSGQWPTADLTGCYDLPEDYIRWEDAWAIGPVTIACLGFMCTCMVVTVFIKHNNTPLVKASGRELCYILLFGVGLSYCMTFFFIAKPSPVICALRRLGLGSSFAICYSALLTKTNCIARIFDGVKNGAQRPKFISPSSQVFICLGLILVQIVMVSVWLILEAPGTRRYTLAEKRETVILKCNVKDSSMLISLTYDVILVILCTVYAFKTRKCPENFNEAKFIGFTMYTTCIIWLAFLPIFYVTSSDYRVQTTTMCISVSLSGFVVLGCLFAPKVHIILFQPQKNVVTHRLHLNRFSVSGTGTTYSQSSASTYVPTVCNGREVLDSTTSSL
Procedure, shortened: (§5)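 Ca2+ assays on human mGlu1, mGlu3, mGlu5, mGlu7 or mGlu8 receptors, each expressed in HEK293 cells; compound tested at 10 μM for agonist and antagonist activity.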

[12] = biological target: Metabotropic glutamate receptor 5 (Homo sapiens) (UniProt P41594); test: Agonist activity at human mGlu 5 expressed in HEK293 cells at 10 uM by Ca+2 assay; assay type: functional, cell-based; procedure, shortened: as §5
[13] = biological target: Metabotropic glutamate receptor 1 (Homo sapiens) (UniProt Q13255); test: Antagonist activity at human mGlu 1 expressed in HEK293 cells at 10 uM by Ca+2 assay; assay type: functional, cell-based; procedure, shortened: as §5
Metabotropic glutamate receptor 1 (Homo sapiens), sequence (Q13255 19-1194 limits assumed): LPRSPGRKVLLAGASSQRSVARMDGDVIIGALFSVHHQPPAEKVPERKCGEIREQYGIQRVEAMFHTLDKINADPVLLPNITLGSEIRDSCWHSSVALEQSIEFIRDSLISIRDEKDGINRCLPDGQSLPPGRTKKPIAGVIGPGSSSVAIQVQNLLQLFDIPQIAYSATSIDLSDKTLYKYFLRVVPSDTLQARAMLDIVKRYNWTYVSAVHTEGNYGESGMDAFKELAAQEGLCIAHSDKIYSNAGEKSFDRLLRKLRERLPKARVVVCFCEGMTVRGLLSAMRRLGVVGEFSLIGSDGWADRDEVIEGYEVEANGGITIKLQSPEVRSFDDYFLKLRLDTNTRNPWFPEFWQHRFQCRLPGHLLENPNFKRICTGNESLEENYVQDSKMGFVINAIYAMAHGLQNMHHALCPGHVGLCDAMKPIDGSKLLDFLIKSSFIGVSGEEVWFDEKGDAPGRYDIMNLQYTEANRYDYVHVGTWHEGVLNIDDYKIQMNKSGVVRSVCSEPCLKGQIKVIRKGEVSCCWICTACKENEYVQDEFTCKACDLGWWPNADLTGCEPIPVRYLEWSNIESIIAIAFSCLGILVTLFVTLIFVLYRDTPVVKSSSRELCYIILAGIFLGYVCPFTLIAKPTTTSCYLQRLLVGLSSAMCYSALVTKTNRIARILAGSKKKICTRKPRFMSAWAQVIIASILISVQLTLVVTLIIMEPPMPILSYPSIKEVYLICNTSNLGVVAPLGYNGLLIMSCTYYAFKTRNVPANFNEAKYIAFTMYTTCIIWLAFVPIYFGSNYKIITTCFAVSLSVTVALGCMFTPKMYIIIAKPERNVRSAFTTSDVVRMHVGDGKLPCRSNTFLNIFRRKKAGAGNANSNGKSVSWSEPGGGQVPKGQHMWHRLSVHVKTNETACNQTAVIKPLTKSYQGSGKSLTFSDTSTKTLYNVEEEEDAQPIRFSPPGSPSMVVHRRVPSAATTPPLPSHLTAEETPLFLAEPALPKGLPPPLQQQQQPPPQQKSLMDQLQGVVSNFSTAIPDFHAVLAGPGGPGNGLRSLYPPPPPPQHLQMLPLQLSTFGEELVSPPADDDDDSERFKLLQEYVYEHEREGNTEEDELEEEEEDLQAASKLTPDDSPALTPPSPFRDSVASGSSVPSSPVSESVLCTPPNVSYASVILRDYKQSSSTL

[14] = biological target: Metabotropic glutamate receptor 4 (Homo sapiens) (UniProt Q14833); test: Agonist activity at human mGlu 4 expressed in L929 cells assessed as [35S]GTPgammaS binding by liquid scintillation counting; assay type: functional, cell-based; procedure, shortened: as §4
Metabotropic glutamate receptor 4 (Homo sapiens), sequence (Q14833 whole entry): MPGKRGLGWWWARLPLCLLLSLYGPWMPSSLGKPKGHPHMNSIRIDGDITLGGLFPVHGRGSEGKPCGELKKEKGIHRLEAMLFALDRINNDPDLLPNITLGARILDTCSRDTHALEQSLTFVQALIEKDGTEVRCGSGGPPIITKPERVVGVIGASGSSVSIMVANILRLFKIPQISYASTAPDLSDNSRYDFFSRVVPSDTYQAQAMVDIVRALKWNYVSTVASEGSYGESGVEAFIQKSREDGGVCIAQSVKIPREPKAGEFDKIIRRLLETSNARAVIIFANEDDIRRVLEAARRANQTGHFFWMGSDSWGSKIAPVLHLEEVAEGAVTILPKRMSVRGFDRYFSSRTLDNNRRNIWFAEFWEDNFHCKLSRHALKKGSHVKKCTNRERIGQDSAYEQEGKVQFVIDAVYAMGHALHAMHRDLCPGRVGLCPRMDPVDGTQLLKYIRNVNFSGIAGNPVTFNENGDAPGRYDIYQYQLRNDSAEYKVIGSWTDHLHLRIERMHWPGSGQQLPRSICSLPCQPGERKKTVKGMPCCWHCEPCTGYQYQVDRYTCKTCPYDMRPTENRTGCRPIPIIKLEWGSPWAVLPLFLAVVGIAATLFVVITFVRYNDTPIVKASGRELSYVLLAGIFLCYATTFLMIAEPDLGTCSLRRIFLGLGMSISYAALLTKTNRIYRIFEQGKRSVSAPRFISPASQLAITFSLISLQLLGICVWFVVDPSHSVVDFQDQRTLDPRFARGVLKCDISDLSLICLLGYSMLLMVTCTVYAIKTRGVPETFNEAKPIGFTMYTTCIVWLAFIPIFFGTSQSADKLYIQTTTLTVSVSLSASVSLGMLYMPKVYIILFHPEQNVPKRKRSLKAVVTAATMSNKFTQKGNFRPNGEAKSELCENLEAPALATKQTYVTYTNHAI

[15] = Drug uptake in Sprague-Dawley rat brain at 10 mg/kg, sc after 4 hrs; assay type: ADME, organism-based; set-up: dose 10 mg/kg, route subcutaneous; conditions: read-out: Drug uptake; procedure, shortened: as §3
[16] = Half life in Sprague-Dawley rat at 10 mg/kg, po and 2.5 mg/kg, iv; assay type: ADME, organism-based; conditions: in vivo; procedure, shortened: as §1
[17] = Metabolic stability of Sprague-Dawley rat liver microsomes assessed as compound metabolized at 5 uM after 15 mins; assay type: ADME, Microsome; conditions: read-out: Drug metabolism
Procedure, shortened: (§6)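 Test compound at 5 μM incubated 15 min with rat or human liver microsomes; read-out is percent of compound metabolized.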

[18] = biological target: T2, Metabotropic glutamate receptor 2; test: Agonist activity at human mGlu 2 expressed in CHO cells assessed as [35S]GTPgammaS binding by liquid scintillation analysis; assay type: functional, cell-based
Procedure, shortened: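 Membranes from butyrate-stimulated (5 mM, 24 h) CHO cells expressing human mGlu2. Preincubated 30 min at 30 °C in HEPES pH 7.4 with NaCl, MgCl2, 50 μM GDP and saponin; modulator 0.3 nM–50 μM, no added glutamate. [35S]GTPγS 0.1 nM final, 30 min at 30 °C, filtered, scintillation counted. Nonspecific binding defined with cold GTP; 11 concentrations in duplicate, ≥3 curves.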

[19] = biological target: T1, Metabotropic glutamate receptor 7; test: Antagonist activity at human mGlu 7 expressed in HEK293 cells at 10 uM by Ca+2 assay; assay type: functional, cell-based; procedure, shortened: as §5
[20] = Plasma concentration in Sprague-Dawley rat at 10 mg/kg, sc after 2 hrs; assay type: ADME, organism-based; set-up: dose 10 mg/kg, route subcutaneous; procedure, shortened: as §2
[21] = Ratio of drug level in brain to plasma of Sprague-Dawley rat at 10 mg/kg, sc after 2 hrs; assay type: ADME, organism-based; set-up: dose 10 mg/kg, route subcutaneous; conditions: read-out: BPR; procedure, shortened: as §2
[22] = Plasma concentration in Sprague-Dawley rat at 10 mg/kg, sc after 4 hrs; assay type: ADME, organism-based; set-up: dose 10 mg/kg, route subcutaneous; procedure, shortened: as §2
[23] = biological target: Metabotropic glutamate receptor 8 (Homo sapiens) (UniProt O00222); test: Antagonist activity at human mGlu 8 expressed in HEK293 cells at 10 uM by Ca+2 assay; assay type: functional, cell-based; procedure, shortened: as §5
Metabotropic glutamate receptor 8 (Homo sapiens), sequence (O00222 whole entry): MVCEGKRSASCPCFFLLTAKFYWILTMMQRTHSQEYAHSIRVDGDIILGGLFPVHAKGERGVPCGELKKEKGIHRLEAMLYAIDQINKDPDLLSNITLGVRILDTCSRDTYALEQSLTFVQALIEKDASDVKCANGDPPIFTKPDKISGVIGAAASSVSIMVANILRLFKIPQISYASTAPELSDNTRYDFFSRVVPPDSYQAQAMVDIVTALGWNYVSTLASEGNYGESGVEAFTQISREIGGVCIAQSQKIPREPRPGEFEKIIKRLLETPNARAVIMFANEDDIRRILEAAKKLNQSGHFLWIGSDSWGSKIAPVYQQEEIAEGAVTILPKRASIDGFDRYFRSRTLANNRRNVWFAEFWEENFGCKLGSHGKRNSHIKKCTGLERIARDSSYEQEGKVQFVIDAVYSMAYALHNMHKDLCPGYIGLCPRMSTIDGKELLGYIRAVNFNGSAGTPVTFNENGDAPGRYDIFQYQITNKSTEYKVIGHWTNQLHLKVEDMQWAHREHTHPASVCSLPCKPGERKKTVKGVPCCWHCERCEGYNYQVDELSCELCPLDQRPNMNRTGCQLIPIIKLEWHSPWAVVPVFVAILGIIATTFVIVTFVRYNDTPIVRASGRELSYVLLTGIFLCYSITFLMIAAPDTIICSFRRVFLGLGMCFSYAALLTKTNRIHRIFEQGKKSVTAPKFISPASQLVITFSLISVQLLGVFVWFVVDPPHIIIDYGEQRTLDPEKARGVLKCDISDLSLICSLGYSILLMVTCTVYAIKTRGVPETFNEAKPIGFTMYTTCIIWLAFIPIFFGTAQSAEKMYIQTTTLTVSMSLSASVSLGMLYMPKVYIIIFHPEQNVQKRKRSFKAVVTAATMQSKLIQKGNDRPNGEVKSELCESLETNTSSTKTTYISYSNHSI

[24] = biological target: Metabotropic glutamate receptor 8 (Homo sapiens) (UniProt O00222); test: Agonist activity at human mGlu 8 expressed in HEK293 cells at 10 uM by Ca+2 assay; assay type: functional, cell-based; procedure, shortened: as §5
[25] = biological target: Metabotropic glutamate receptor 6 (Rattus norvegicus) (UniProt P35349); test: Agonist activity at rat mGlu 6 expressed in CHO cells assessed as [35S]GTPgammaS binding by liquid scintillation counting; assay type: functional, cell-based; procedure, shortened: as §4
[26] = biological target: Metabotropic glutamate receptor 3 (Homo sapiens) (UniProt Q14832); test: Agonist activity at human mGlu 3 expressed in HEK293 cells at 10 uM by Ca+2 assay; assay type: functional, cell-based; procedure, shortened: as §5
[27] = biological target: Metabotropic glutamate receptor 1 (Homo sapiens) (UniProt Q13255); test: Agonist activity at human mGlu 1 expressed in HEK293 cells at 10 uM by Ca+2 assay; assay type: functional, cell-based; procedure, shortened: as §5
[28] = Oral bioavailability in Sprague-Dawley rat at 10 mg/kg; assay type: ADME, organism-based; conditions: in vivo
Procedure, shortened: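 Male Sprague-Dawley rats given 10 mg/kg orally and/or 1.25 mg/kg intravenously; compound formulated in 20% HP-β-CD at pH 4. Cmax, tmax, AUC0−inf, t1/2, clearance and oral bioavailability F derived from plasma levels; geometric mean of at least two runs ± SEM.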

[29] = Plasma concentration in Sprague-Dawley rat at 10 mg/kg, sc after 1 hr; assay type: ADME, organism-based; set-up: dose 10 mg/kg, route subcutaneous; procedure, shortened: as §2
[30] = Tmax in Sprague-Dawley rat at 10 mg/kg, po and 2.5 mg/kg, iv; assay type: ADME, organism-based; conditions: in vivo; procedure, shortened: as §1
[31] = biological target: Metabotropic glutamate receptor 5 (Homo sapiens) (UniProt P41594); test: Antagonist activity at human mGlu 5 expressed in HEK293 cells at 10 uM by Ca+2 assay; assay type: functional, cell-based; procedure, shortened: as §5
[32] = Metabolic stability of human liver microsomes assessed as compound metabolized at 5 uM after 15 mins; assay type: ADME, Microsome; conditions: read-out: Drug metabolism; procedure, shortened: as §6
[33] = biological target: Metabotropic glutamate receptor 4 (Homo sapiens) (UniProt Q14833); test: Antagonist activity at human mGlu 4 expressed in L929 cells assessed inhibition of [35S]GTPgammaS binding by liquid scintillation counting; assay type: functional, cell-based; procedure, shortened: as §4

- AUC(0-inf) [1]: 10600 ng·h/mL
- Kp at 4 h [2]: 0.4
- EC50 [3]: 5200 nM
- clearance [4]: 15 mL/min/kg
- concentration at 2 h [5]: 1040 ng/g
- Emax [6]: 244%
- Kp at 1 h [7]: 0.2
- concentration at 1 h [8]: 932 ng/g
- Cmax [9]: 1140 ng/mL
- Activity [10]: inactive
- Activity [11]: inactive
- Activity [12]: inactive
- Activity [13]: inactive
- Activity [14]: inactive
- concentration at 4 h [15]: 843 ng/g
- half-life [16]: 4.3 h
- metabolised at 0.25 h, 5 µM [17]: 8%
- EC50 [18]: 160 nM
- Activity [19]: inactive
- concentration at 2 h [20]: 3730 ng/mL
- Kp at 2 h [21]: 0.3
- concentration at 4 h [22]: 1950 ng/mL
- Activity [23]: inactive
- Activity [24]: inactive
- Activity [25]: inactive
- Activity [26]: inactive
- Activity [27]: inactive
- bioavailability [28]: 100%
- concentration at 1 h [29]: 3810 ng/mL
- Tmax [30]: 3.3 h
- Activity [31]: inactive
- metabolised at 0.25 h, 5 µM [32]: 14%
- Activity [33]: inactive
Compound: O[C@H]1CC[C@H](n2ccc3cc(-c4ccn5c(CC(F)(F)F)cnc5c4Cl)ccc32)CC1
